Bioassay records (PubChem BioAssay)
HCV core dimer = inhibitors of HCV core protein dimerization, primary screen, biochemical, TR-FRET, high-throughput | TR-FRET GST/Flag-core106 dimerization, 1536-well | 300,000 compounds, 0.33% hits | AID 1899, 2009 | inhibition, % at 5 µM;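 active = inhibition above the mean of all tested compounds plus 3 SD, set per screening campaign, cut at about 45% in these data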
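assay system = GST-tagged and Flag-tagged HCV core protein residues 1-106 | controls = unlabelled core106 and no-GST-core106 wells | incubation = compound-protein-antibody incubation 4 h at 22.5 °C | probe or stimulus = Eu donor and XL665 acceptor anti-tag antibodies | read-out = % inhibition based on acceptor/donor emission ratio | signal = TR-FRET 671 and 617 nm emission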
MT1-MMP act inh = blockers of MT1-MMP proenzyme processing, primary screen, HT1080 RFP-PRO-GFP cells, GFP/RFP fluorescence; GFP/RFP ratio change, % at 20 µM; Matrix metalloproteinase-14 (Homo sapiens), P50281; GFP/RFP ratio fluorescence, overnight; percent of plate control window, DMSO zero; 360,000 compounds, 0.061% hits;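 active = GFP/RFP ratio change of at least 30% with cell ATP level not reduced by more than half and red fluorescence within 50% of control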
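Read-out: GFP/RFP fluorescence ratio; Test system: RFP-PRO-GFP reporter HT1080 cells; Compound dosing: single-point 20 µM compound, 1% DMSO; Times: overnight compound exposure at 37 °C.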
NR2E3 ag-1 = inhibitors of NR2E3-RetCOR corepressor binding, primary screen, NR2E3 agonist project, biochemical, TR-FRET, GST-NR2E3, biotin-RetCOR. 1536-well. AID 2300, 2010. Photoreceptor-specific nuclear receptor (Homo sapiens), Q9Y5X4. inhibition of corepressor binding, % at 4.78 µM. 320,000 compounds, 0.12% hits;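 active = percent inhibition above the cutoff of mean plus 3 SD of all tested compounds, set per screening campaign, cut at about 20% in these data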
Target sequence (Q9Y5X4 whole entry, looked up): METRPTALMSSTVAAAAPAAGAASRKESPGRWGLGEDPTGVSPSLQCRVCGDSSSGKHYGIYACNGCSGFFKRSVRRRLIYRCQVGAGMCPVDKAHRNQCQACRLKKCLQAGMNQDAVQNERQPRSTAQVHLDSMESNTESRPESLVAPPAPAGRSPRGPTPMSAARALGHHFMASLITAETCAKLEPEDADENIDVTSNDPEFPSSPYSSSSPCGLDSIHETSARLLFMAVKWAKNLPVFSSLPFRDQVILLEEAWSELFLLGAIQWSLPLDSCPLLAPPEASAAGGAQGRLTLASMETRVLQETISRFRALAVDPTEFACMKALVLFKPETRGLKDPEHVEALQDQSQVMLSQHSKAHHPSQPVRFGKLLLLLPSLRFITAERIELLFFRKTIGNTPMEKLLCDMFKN
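Material: NR2E3–RetCOR corepressor complex / Amount: 1.35 nM GST-NR2E3 / Medium: Tris pH 7.5 / Compound: single nominal compound dose of 4.8 µM / Incubation: 5 h at 4 °C / Technique: TR-FRET, Eu(K)-anti-GST donor, streptavidin-D2 acceptor, ex 340, em 617/671 nm / Read-out basis: percent loss of FRET ratio relative to control wells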
Vif imaging = HIV Vif self-association inhibitors, primary screen, imaging, HEK293T, single point; HEK293T cells, Vif self-association by quenched fluorescence, 24 h; inhibition, % at 7.49 µM; 340,000 compounds, 0.35% hits; in the data active = inhibition above about 50%, passing the limit was not always enough
NR2E3 ag-2 = NR2E3 agonists in two-hybrid cells, primary screen, cell-based, luminescence, CHO-S, Gal4-NCOR/VP16-NR2E3. Photoreceptor-specific nuclear receptor (Homo sapiens), Q9Y5X4. inhibition of corepressor binding, % at 3.98 µM. luciferase. 360,000 compounds, 0.35% hits;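 active = inhibition above the mean of all tested compounds plus 3 SD, cut at about 70% in these data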;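 also: higher means lower luciferase signal from less NR2E3 corepressor binding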
DAGLB inhibitor = DAGLB lipase inhibitors, primary screen, biochemical, fluorescence, HTS; inhibition, % at 5.17 µM; 340,000 compounds, 0.059% hits; HEK293T DAGLB membrane lysate, EnzChek fluorogenic substrate; in the data active = inhibition above about 34%
Of the large screens only hits and unclear results are named; the others gave an inactive call; ! = a repeat was not active. Shown are actives, neighbours in structure and some others; about 1.1% of the full set was active somewhere.

O=C(C1=C(O)C(=O)N(CC2CCCO2)C1c1ccccc1Cl)c1ccco1 (stereo unspecified)	none
CC[n+]1c(/C=C/N(C)c2ccccc2)n(-c2ccccc2)c2ccc(-c3nc4ccccc4s3)cc21	Vif imaging inconclusive, NR2E3 ag-2 91.0
CCc1ccc2c(c1)cc(C)c1nnc(SCC(=O)Nc3cc(OC)c(OC)cc3C(=O)O)n12	none
Cc1cc(CN(C)Cc2c(C(=O)N3CCCCCCC3)nc3ccc(Cl)cn23)n[nH]1	none
CCCN1CCN(C(=O)c2ccc3[nH]c(C)c(C)c3c2)CC1	none (no result: HCV core dimer, NR2E3 ag-1)
CCOC(=O)C1=C(c2ccccc2)N=c2s/c(=C\c3cc(OC)c(OC)c(OC)c3)c(=O)n2C1c1cccs1 (stereo unspecified)	none
Cc1ccc(/C=C2/SC(=S)N(CC(=O)Nc3ncc(Cc4ccc(C)cc4)s3)C2=O)cc1	HCV core dimer 69.9
O=C(Nc1ccon1)c1ccc(N2CCCCC2)c([N+](=O)[O-])c1	none
CC(=O)N1CCc2cc(S(=O)(=O)NCCCN3CCCCC3)ccc21	none
CCC1CCC(C(=O)NC(C(=O)NCCN2CCOCC2)C(C)C)CC1 (stereo unspecified)	none
Cn1nc(C(=O)OCC(=O)Nc2sccc2C(N)=O)c2ccccc2c1=O	none
O=C1CN2CCC1C/C2=C\c1ccnc2c(Cl)cccc12 (stereo unspecified)	none
CCOC(=O)c1cnc(-n2nc(C)cc2C)nc1NCc1ccc2c(c1)OCO2	NR2E3 ag-2 82
COCCN(C(=O)COC(=O)c1cc2c(s1)CCC2)c1c(N)n(Cc2ccccc2)c(=O)[nH]c1=O	HCV core dimer 68.6
COc1ccc(N2CCN(CC(=O)Nc3ncc(C)s3)CC2)cc1	none
COc1ccc(C(=O)c2c(C(F)(F)F)oc3c2C(=O)c2ccccc2C3=O)cc1	NR2E3 ag-2 93
COC(=O)c1ccc(SCC(=O)NC2CCCC2)c([N+](=O)[O-])c1	Vif imaging inconclusive
CCC1(CC)NC(=O)N(CC(=O)Nc2sc3c(c2C(N)=O)CCC3)C1=O	HCV core dimer 82.6
Nc1c(C(=O)Nc2nc3ccccc3s2)sc2nc(-c3cccs3)ccc12	Vif imaging 154.1
O=C(COC(=O)c1cccc(S(=O)(=O)N2CCN(c3ccccc3)CC2)c1)NCc1ccco1	HCV core dimer 82.4
CC(C)=CCc1c(O)cc2oc3c(CC=C(C)C)c(O)c(O)c(CC=C(C)C)c3c(=O)c2c1O	HCV core dimer 58
Cc1cc(/C=N/n2cnnc2)c(C)n1-c1ccc(Cl)cc1	none
Clc1ccc(CCNc2ncnc3c2nnn3Cc2ccccc2)cc1	none
COc1ccccc1CCNC(=O)c1cc(COc2cccc(C(F)(F)F)c2)on1	none
CC1(C(=O)Nc2ccccc2F)CCN1C(=O)Cc1ccc(-c2ccccc2)cc1 (stereo unspecified)	none (no result: HCV core dimer, NR2E3 ag-1, DAGLB inhibitor)
CCn1c(/C=C/c2ccccc2)nc2ccccc2c1=O	none
CC(OC(=O)c1cccc(-n2cnnn2)c1)C(=O)Nc1cccc(Cl)c1 (stereo unspecified)	none
COc1cccc(/C=N/NC(=O)c2nc(-c3ccccc3)cc(-c3ccccc3)n2)c1	HCV core dimer 49.5
Cc1ccc2c(c1)C1C=CCC1C(C(=O)O)N2 (stereo unspecified)	HCV core dimer 94 (no result: MT1-MMP act inh, Vif imaging, NR2E3 ag-2, DAGLB inhibitor)
COc1ccc(C(=O)C(=O)N2CCC(c3ccccc3)CC2)cn1	none (no result: HCV core dimer, NR2E3 ag-1, Vif imaging, NR2E3 ag-2, DAGLB inhibitor)
O=C1Nc2ccccc2/C1=N/N=C/c1ccc(-c2ccc([N+](=O)[O-])cc2)o1	Vif imaging 53.7 (no result: HCV core dimer, NR2E3 ag-1)
N#C/C(=C\c1ccc(O)c(O)c1)C(=O)Nc1cccc2ncccc12	HCV core dimer 65.3
COc1cc(OC)cc(C(=O)NC(C(=O)Nc2ccc3c(c2)OCO3)C(C)C)c1 (stereo unspecified)	Vif imaging 125.3 (no result: HCV core dimer)
CCN(CC(=O)NC1CCS(=O)(=O)C1)Cc1nc2c(Br)cc(Br)cc2c(=O)[nH]1 (stereo unspecified)	none
CCC(C)NC(=O)CC(NS(=O)(=O)c1ccc(NC(C)=O)cc1)C(C)C (stereo unspecified)	none
O=C(Nc1ccnc(-c2cccnc2)n1)c1cccs1	Vif imaging 119.3
COc1cc(OC)c(S(=O)(=O)Nc2ccc(C(=O)O)cc2)cc1S(=O)(=O)Nc1ccc(C(=O)O)cc1	none
Cc1cccc(Cc2cnc(NC(=O)CN3C(=O)/C(=C/c4ccccc4)SC3=S)s2)c1	HCV core dimer 62.3
Cc1cnc(NC(=O)Cc2cccs2)s1	none (no result: Vif imaging)
CN(/N=C/c1ccc(-c2ccc([N+](=O)[O-])cc2)o1)c1ccccc1	HCV core dimer 55.1 (no result: Vif imaging)
Cc1ccc(NC(=O)C2(C)CCN2Cc2ccc(OC(C)C)cc2)cc1 (stereo unspecified)	none (no result: HCV core dimer, NR2E3 ag-1, DAGLB inhibitor)
O=C1N[C@@H](Cc2cn(S(=O)(=O)c3c(F)c(F)c(F)c(F)c3F)c3ccccc23)C(=O)N[C@H]1Cc1ccccc1	HCV core dimer 49.4 (no result: MT1-MMP act inh, Vif imaging, NR2E3 ag-2, DAGLB inhibitor)
Cc1ccc(N2C(=O)C3C(C2=O)C(C(=O)c2ccc(Cl)cc2)N2CCCC32)cc1 (stereo unspecified)	HCV core dimer 61.8
C/C(=N\NC(=S)Nc1cccc(C)c1)c1cccc(N)c1	none
CCOC(=O)C1=C(c2ccccc2)N=c2s/c(=C\c3ccco3)c(=O)n2C1c1cccs1 (stereo unspecified)	HCV core dimer 69
Cc1cc(C)c2c(c1)C1C=CCC1C(c1ccc(S(=O)(=O)N3CCOCC3)cc1)N2 (stereo unspecified)	HCV core dimer 63
CC1=C(/C=C/C(C)=C/C=C/C(C)=C/C(=O)Nc2ccc(O)cc2)C(C)(C)CCC1	Vif imaging 50! (no result: HCV core dimer)
COc1ccc(-n2c(CN3CCOCC3)nc3ccc([N+](=O)[O-])cc3c2=O)c(OC)c1	HCV core dimer 65.0
COc1ccc(C(C#N)N2N=C(C)CC2c2ccccc2)cc1OC (stereo unspecified)	Vif imaging 54.3
Cc1ccc(S(=O)(=O)Nc2nc3ccccc3nc2NCc2ccco2)cc1	none
O=C1N[C@@H](Cc2cn(S(=O)(=O)c3ccc([N+](=O)[O-])cc3)c3ccccc23)C(=O)N[C@H]1Cc1ccccc1	none
O=C(c1cc(COc2c(F)cccc2F)on1)N1CCC(c2ccccc2Cl)C1 (stereo unspecified)	none
